# An excerpt weighted towards active compounds, which were near 1.8% of everything screened.
# CHRM5 antagonist – human M5 muscarinic receptor antagonists, primary screen, CHO cells, Fluo-8 calcium fluorescence; 360,000 tested, 0.59% active; AID 624040, 2012; CHO-hM5 cells, ACh EC80; inhibition, % at 3 µM;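 active = inhibition above a per-plate cutoff, the mean of that plate's test compounds plus 3 SD, cut at about 27% in these data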;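 note: 0% = acetylcholine EC80 with DMSO and 100% = DMSO without agonist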
# M5 PAM – human M5 muscarinic receptor positive allosteric modulators, primary screen, CHO-K1 cells, Fluo-8 calcium fluorescence; Muscarinic acetylcholine receptor M5 (Homo sapiens), P08912; CHO-K1 hM5, ACh EC20 PAM; 0% = ACh EC20, 100% = ACh EC100; activation, % at 3 µM; 360,000 tested, 0.3% active; AID 624038, 2012;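 active = activation above the run cutoff, the mean activation of all test compounds plus 3 SD, cut at about 18% in these data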
#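 Test system: CHO-K1 hM5 cells / Doses: single-point, 3 µM nominal / Times: Post-acetylcholine fluorescence recording 140 s / Technique: Fluo-8 calcium fluorescence / Measure: Max/basal fluorescence ratio as % of EC20–EC100 ACh window / Benchmarks: low control EC20 acetylcholine (0%), high control EC100 acetylcholine (100%) / Replicates: one well per compound, no replicates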
# CHRM4 agonist – human M4 muscarinic receptor agonists, primary screen, CHO-K1 cells, Fluo-8 calcium fluorescence; Muscarinic acetylcholine receptor M4 (Homo sapiens), P08173; CHO-K1 hM4/Gqi5; vehicle 0%, full acetylcholine response 100%; activation, % at 3 µM; 360,000 tested, 0.14% active;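 active = activation above the run mean over all test wells plus 3 SD, cut at about 32% in these data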;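 note: peak over basal fluorescence ratio per well then scaled between controls; 0% = DMSO wells and 100% = acetylcholine at EC100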
# Target sequence (P08173 whole entry, looked up): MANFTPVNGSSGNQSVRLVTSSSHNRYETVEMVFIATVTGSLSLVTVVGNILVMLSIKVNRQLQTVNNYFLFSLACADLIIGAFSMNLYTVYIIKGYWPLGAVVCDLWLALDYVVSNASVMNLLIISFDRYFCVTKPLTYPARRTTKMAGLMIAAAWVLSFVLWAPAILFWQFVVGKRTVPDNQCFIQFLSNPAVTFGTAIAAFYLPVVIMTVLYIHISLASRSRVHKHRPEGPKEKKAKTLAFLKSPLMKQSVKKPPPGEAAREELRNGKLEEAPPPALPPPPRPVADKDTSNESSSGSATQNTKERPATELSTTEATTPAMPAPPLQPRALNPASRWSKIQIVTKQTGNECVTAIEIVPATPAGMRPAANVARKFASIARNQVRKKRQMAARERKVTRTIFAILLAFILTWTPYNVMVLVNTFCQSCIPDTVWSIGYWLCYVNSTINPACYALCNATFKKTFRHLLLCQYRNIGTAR
# CHRM4 antagonist – human M4 muscarinic receptor antagonists, primary screen, CHO cells, Fluo-8 calcium fluorescence; inhibition, % at 3 µM; 360,000 tested, 0.73% active; CHO-hM4 cells, ACh EC80; Muscarinic acetylcholine receptor M4 (Homo sapiens), P08173;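 active = inhibition above its plate's cutoff, the mean inhibition of sample wells plus 3 SD, cut at about 27% in these data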;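 note: 0% = acetylcholine EC80 with DMSO and 100% = DMSO without agonist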
# M4 PAM – human M4 muscarinic receptor positive allosteric modulators, primary screen, CHO-K1 cells, Fluo-8 calcium fluorescence; CHO-K1 hM4/Gqi5, ACh EC20; 0% = ACh EC20, 100% = maximal ACh; activation, % at 3 µM; 360,000 tested, 0.4% active; AID 624126, 2012;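 active = activation above its plate's cutoff, the mean activation of sample wells plus 3 SD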
# CHRM5 agonist – human M5 muscarinic receptor agonists, primary screen, CHO-K1 cells, Fluo-8 calcium fluorescence. Muscarinic acetylcholine receptor M5 (Homo sapiens), P08912. CHO-K1 hM5 cells; 0% DMSO wells, 100% maximal acetylcholine response. activation, % at 3 µM. 360,000 tested, 0.19% active;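 active = activation above the run's mean over test compounds plus 3 SD, cut at about 23% in these data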;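 note: signal is peak over basal fluorescence ratio across the kinetic read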
# The depositor's hits bear a star.
SMILES,CHRM5 antagonist,M5 PAM,CHRM4 agonist,CHRM4 antagonist,M4 PAM,CHRM5 agonist
C=C1C(=O)[C@]23C[C@H]1CCC2[C@@]1(C)C(C[C@@H]3O)[C@](C)(C(=O)OC)CC[C@@H]1OC(C)=O (stereo partly drawn),16.7,-5.1,15.9,58.4*,-15.4,10.5
Cn1cnnc1SCCC(=O)Nc1ccccc1,-2.4,2.5,0.6,6.8,37.5*,7.4
CC(C)(C)C(=O)NC(=S)NNC(=O)C(c1ccccc1)c1ccccc1,51.8*,-34.1,154.1*,75.8*,-43.4,110.6*
CC1CCN(S(=O)(=O)c2cccc(C(=O)Nc3nncs3)c2)CC1,-5.3,-1.2,5.2,0.4,-3.5,5.2
Cc1ccc(S(=O)(=O)N2CC3(O)CN(C(=O)OC(C)C)N(C(=O)OC(C)C)CC3(OC(=O)NCc3ccco3)C2)cc1 (stereo not drawn),3.2,-3.6,9.2,-7.0,-5.7,2.3
CCCCOc1ccc(C(O)(CCN2CCOCC2)c2ccccc2)cc1 (stereo not drawn),5.0,-5.3,2.6,-7.5,0.4,-5.8
COc1ccc2c(c1)C(=O)N1[C@H]3c4cc(C)ccc4OC[C@@H]3[C@H](c3ccccc3)[C@]1(C)C(=O)N2,18.2,-22.6,-0.7,33.6*,-10.0,-3.0
Cc1cc2cc(CNC(=O)c3ccc(S(=O)(=O)N(C)C)cc3)ccc2n1C,1.6,-4.3,2.3,-2.8,-6.5,-0.9
CSc1ccc(CNC(=O)Cc2ccc(NC(=O)C3=C(C)OCCS3)cc2)cc1,-4.1,1.6,2.6,-15.4,-0.4,-1.7
COCCNC(=O)C1(C)CCN(C(=O)COc2ccc(Cl)cc2Cl)C1 (stereo not drawn),-4.0,-4.5,2.5,-22.9,5.2,-1.0
Cc1noc(C)c1COc1ccc(C(=O)Nc2cccnc2)cc1,10.3,-6.7,0.5,32.4*,-22.3,-16.7
COc1cc(/C=C(/C#N)c2ccc(F)cc2)ccc1Oc1ccc([N+](=O)[O-])cn1,35.4*,-20.8,7.7,15.2,-12.4,-3.5
O=C(c1ccc(F)cc1)N1CCN(c2ccc([N+](=O)[O-])cc2-n2cccc2)CC1,1.9,-11.4,1.6,-5.2,-2.5,2.2
CCOC(=O)CSc1ccc(C(=O)NCCCN2CCOCC2)cc1[N+](=O)[O-],9.5,3.2,0.4,27.2*,-17.4,-7.8
CN(C)CC(=O)N1c2ccccc2Sc2ccc(Cl)cc21,94.6*,-19.1,1.1,67.6*,-19.5,-10.4
COc1cc(C(CCN2CCCC(C)C2)c2c(OC)cc(OC)c3c2OC(=O)CC3c2ccc(N(C)C)cc2)cc(OC)c1OC (stereo not drawn),-2.3,21.6*,2.6,3.1,10.1,2.4
O=C(Nc1cc(S(=O)(=O)N2CCCCCC2)ccc1OCC(F)(F)F)c1cnccn1,3.0,4.4,-1.7,-2.2,2.2,-0.7
CCOc1ccc(C(=O)Nc2cc(-c3nc4ccccc4[nH]3)ccc2C)cc1[N+](=O)[O-],0.5,-2.1,6.3,-1.4,7.3,-4.2
CN1CCCC1CCOC(C)(c1ccccc1)c1ccc(Cl)cc1 (stereo not drawn),98.5*,-18.3,14.5,97.6*,-17.9,2.5
FC(F)(F)c1cccc(NC(=S)Nc2ccc(Cl)c(Cl)c2)c1,5.8,-5.7,5.7,3.5,-1.0,7.8
CCc1ccc(C(=O)NNC(=O)c2ccc(=O)n(C)n2)cc1,7.4,5.6,0.4,-0.9,-3.4,-2.0
CCOC(=O)[C@]12CCC=C1N(Cc1ccco1)C(=O)[C@H](CC(=O)NCc1ccc(C)o1)C2,-2.1,0.5,0.5,-1.9,2.0,0.3
O=C(O)c1cc2c(N3CCC(Cc4ccccc4)CC3)ncnc2s1,-4.2,-0.5,0.7,9.5,7.2,1.1
COc1cc(/C=C/C(=O)O)cc(S(=O)(=O)Nc2cc(Cl)c(Cl)cc2Cl)c1OC,-11.3,13.6,0.3,-11.3,18.3,-1.2
O=C(O)c1ccc(Cl)c(S(=O)(=O)N(Cc2ccccc2)c2ccccc2)c1,12.9,2.8,0.4,9.4,1.9,-1.4
SMILES,CHRM5 antagonist,M5 PAM,CHRM4 agonist,CHRM4 antagonist,M4 PAM,CHRM5 agonist
CC(NCc1ccc(OCC(N)=O)cc1)C12CC3CC(CC(C3)C1)C2 (stereo not drawn),3.6,-3.5,1.5,28.9*,-14.9,-1.3
CC(NC(=O)c1ccc(NC2=NC3CS(=O)(=O)CC3S2)cc1)c1ccccc1 (stereo not drawn),13.1,-18.0,-0.3,94.4*,-17.9,-1.0
CCN(CC)CCNC(=O)c1ccc(NC(=O)Cc2ccccc2F)cc1,-4.8,6.7,0.2,-6.5,8.3,-10.6
COc1cccc(-c2ncc3ccccc3c2COC(=O)N(C)C)c1,15.6,0.9,4.5,13.7,-1.1,-2.6
COc1ccc(-n2nc(C(=O)NCC(=O)NCCCN3CCC(C)CC3)c3ccccc3c2=O)cc1Cl,0.0,0.5,0.4,13.9,-13.3,-4.1
CCN1CCN(S(=O)(=O)c2ccc(C(C)(C)C)cc2)CC1,4.0,2.2,0.3,8.6,-6.6,-5.6
CNc1nc(NCc2ccccc2)c2ccccc2n1,-5.8,1.4,6.3,1.9,-5.3,0.9
O=C(Nc1nccs1)c1ncc(Cl)c(Cl)c1Cl,29.9*,-7.2,0.7,14.0,-9.5,-2.8
CCN(CC)CCCCCCCCOC(=O)c1cc(OC)c(OC)c(OC)c1,1.6,-12.7,7.0,28.9*,-18.6,-0.1
O=C(c1cc(=O)[nH]c2ccccc12)N1CCN(S(=O)(=O)c2ccc(Cl)cc2)CC1,27.1*,-29.4,30.3,9.6,-6.4,3.9
Cc1ccc(S(=O)(=O)N2CCN(C(=O)c3sccc3-c3ccccc3)CC2)cc1,29.6*,-11.9,5.9,2.3,-6.7,-5.9
Cc1c(-n2cc(C(=O)c3cc(F)ccc3O)cc(C#N)c2=O)c(=O)n(-c2ccccc2)n1C,-0.2,1.0,3.4,-4.5,1.5,2.4
CCOC(=O)c1sc(NC(=O)Nc2ccccc2)cc1C,45.7*,-19.5,18.1,15.4,-7.2,4.6
CC(C)(C)CNC(=O)c1cccc2c1C(=O)c1ccc(N3CCCC3)cc1S2(=O)=O,12.0,-21.8,39.1*,12.6,-14.7,21.9
CC(=O)c1cccc(NC(=O)c2ccc(Br)o2)c1,3.9,0.7,2.5,28.9*,16.1,-1.4
COC(=O)CCCN1C(=O)NC(c2ccc(-c3ccccc3)cc2)C(C(=O)OCc2ccccc2)=C1C (stereo not drawn),-0.5,1.9,-0.5,4.1,1.0,1.1
CC1CCc2nc3ccccc3c(C(=O)OCC(=O)NC3CCS(=O)(=O)C3)c2C1 (stereo not drawn),8.0,2.5,3.0,1.7,3.2,3.2
CSc1ccccc1NC(=O)COC(=O)Cc1cccs1,3.9,-2.8,1.1,7.0,4.1,-0.6
